Results taken from publication PMC4539048 (Science translational medicine, 2015).
≈ marks a conversion by molar mass, not a printed value. Marks after values point to notes of the source that are not given here.

Experiments:
rabbit DHODH = rabbit DHODH (Oryctolagus cuniculus, UniProt G1SWF3); experiment: DHODH inhibition, DCIP spectrophotometric assay; type: biochemical
panel of human kinases = experiment: Panel of human kinases; type: biochemical; conditions: University of Dundee
[1] = Protein binding in assay media; type: in vitro ADME; conditions: 0.5% Albumax II in RPMI-1640
[2] = system: P. falciparum gametocytes stages IV–V; experiment: Gametocyte assay stages IV–V; type: cell-based
[3] = Plasma protein binding, dog; type: in vitro ADME
[4] = system: key CYP enzymes (not individually named); experiment: CYP inhibition in human liver microsomes; type: in vitro ADME
Summary of the method: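 Inhibition of CYP isoforms was measured by a substrate-specific approach in human liver microsomes.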

[5] = Human pharmacokinetic prediction
P. falciparum gametes = experiment: Dual gamete formation assay; type: cell-based
[6] = biological target: panel of 106 human receptors and ion channels; experiment: Cerep panel of 106 human receptors and ion channels; type: binding
[7] = Chemical and physical stability; type: physicochemical
[8] = system: Salmonella typhimurium-E. coli; experiment: 5-strain bacterial reverse mutation assay
CYP2C19 = CYP2C19 (Homo sapiens, UniProt P33261); experiment: Metabolism by individual human CYP enzymes; type: in vitro ADME; conditions: CYP2C19 Supersomes
P. falciparum 3D7 [9] = experiment: Blood-stage phenotype and development by microscopy; type: cell-based; conditions: 10xEC50, 48 h
Summary of the method: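 Giemsa-stained smears were scored by microscopy, at least 200 cells per condition, for stage arrest and morphology. Standard antimalarials served as controls.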

CYP enzymes = experiment: CYP induction in human hepatocytes; type: in vitro ADME
[10] = system: P. falciparum stage V oocyst; experiment: Oocyst formation in mosquitoes
pig DHODH = pig DHODH (Sus scrofa, UniProt F1S3B0); experiment: DHODH inhibition, DCIP spectrophotometric assay; type: biochemical
P. falciparum 3D7 [11] = experiment: In vitro P. falciparum 3D7 growth inhibition; type: cell-based; conditions: Plasmodium falciparum, 3D7, read-out: P. falciparum 3D7 growth inhibition EC50
Summary of the method: (§1)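 SYBR-green growth assay on P. falciparum 3D7 and drug-resistant lines, including chloroquine- and pyrimethamine-resistant parasites, cultured in RPMI-1640 with 0.5% Albumax-II. At least triplicate data per concentration. EC50 from the log(inhibitor) vs response variable-slope (four-parameter) fit by nonlinear least squares, reported with 95% confidence intervals of the fit.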

[12] = Stability in hepatic microsomes and cryopreserved hepatocytes; type: in vitro ADME; conditions: across species
[13] = Plasma protein binding, rat; type: in vitro ADME
[14] = system: P. cynomolgi liver-stage parasites; experiment: P. cynomolgi liver-stage model; type: cell-based
[15] = system: rabbit cardiac ventricular wedge; experiment: Rabbit cardiac ventricular wedge assay
Pharmacokinetics in mice = type: in vivo; conditions: female, Swiss outbred, mouse, plasma
Summary of the method: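 Single-dose PK in female Swiss outbred mice or male beagle dogs, dosed IV and orally in a range of formulations. Blood was drawn into anticoagulant tubes and plasma separated by centrifugation. Compound was quantified by LC/MS, typically in 2–6 animals per study, with SD given where n>2.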

P. berghei DHODH = conditions: cited from earlier work
[16] = system: P. falciparum early stage gametocytes stage III – IV; strain NF54; experiment: Early stage gametocyte assay; type: cell-based
[17] = 10-day repeat dose toxicity study in dogs; type: in vivo; conditions: highest dose tested, Day 1
Summary of the method: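 Male beagle dogs were dosed orally every other day in the fed state over a 10-day repeat-dose exploratory (non-GLP) toxicology study. They were monitored daily for clinical signs, body weight and food consumption, with haematology, clinical chemistry and histopathology. Plasma toxicokinetics were taken on day 1 to give Cav, and full toxicokinetics were not collected after the final dose.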

P. cynomolgi DHODH = P. cynomolgi DHODH (Plasmodium cynomolgi, UniProt K6UE05); experiment: DHODH inhibition, DCIP spectrophotometric assay; type: biochemical
CYP2C8 = CYP2C8 (Homo sapiens, UniProt P10632); experiment: Metabolism by individual human CYP enzymes; type: in vitro ADME; conditions: CYP2C8 Supersomes
P. falciparum Dd2 = type: cell-based; conditions: Dd2, 3xEC50
[18] = system: G6PD-deficient human red blood cells; type: in vivo, NOD-SCID mice; conditions: blood type A- G6PD-deficient human red blood cells
[19] = system: micronucleated polychromatic erythrocytes; experiment: Oral bone marrow micronucleus test; type: in vivo; conditions: male CD1 mice
[20] = Cardiac safety by telemetry in conscious dogs; type: in vivo
[21] = system: P. falciparum Pf3D7_0087/N9; experiment: P. falciparum SCID mouse 4-day dosing efficacy model; type: in vivo
[22] = system: 9 strains of P. falciparum; experiment: In vitro blood-stage activity on 9 strains of P. falciparum; type: cell-based; conditions: Plasmodium falciparum, read-out: EC50 range over all tested strains
Summary of the method: as §1

[23] = 7-day repeat dose toxicity study in mice; type: in vivo; conditions: highest dose tested, Day 7
Summary of the method: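 Mice received the test compound orally once daily at 25–200 mg/kg/day for 7 days in an exploratory (non-GLP) toxicology study. They were monitored daily for clinical signs, body weight and food consumption, with haematology, clinical chemistry and histopathology. Plasma toxicokinetic parameters, including average concentration over the dosing interval, were derived on day 1 and day 7.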

P. yoelii DHODH = conditions: cited from earlier work
[24] = determined 24 h after the last dose

Sequence of pig DHODH (F1S3B0 1-395): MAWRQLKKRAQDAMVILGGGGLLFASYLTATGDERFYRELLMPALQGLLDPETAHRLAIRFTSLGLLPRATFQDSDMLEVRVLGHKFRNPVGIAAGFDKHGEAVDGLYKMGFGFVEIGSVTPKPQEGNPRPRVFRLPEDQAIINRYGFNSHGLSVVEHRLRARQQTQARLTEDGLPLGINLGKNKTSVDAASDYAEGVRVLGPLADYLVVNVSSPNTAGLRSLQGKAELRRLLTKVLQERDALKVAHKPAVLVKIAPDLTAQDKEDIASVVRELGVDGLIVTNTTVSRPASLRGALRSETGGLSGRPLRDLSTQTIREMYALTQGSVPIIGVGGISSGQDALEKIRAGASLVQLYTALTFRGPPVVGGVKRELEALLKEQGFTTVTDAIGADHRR
Sequence of CYP2C8 (P10632 whole entry): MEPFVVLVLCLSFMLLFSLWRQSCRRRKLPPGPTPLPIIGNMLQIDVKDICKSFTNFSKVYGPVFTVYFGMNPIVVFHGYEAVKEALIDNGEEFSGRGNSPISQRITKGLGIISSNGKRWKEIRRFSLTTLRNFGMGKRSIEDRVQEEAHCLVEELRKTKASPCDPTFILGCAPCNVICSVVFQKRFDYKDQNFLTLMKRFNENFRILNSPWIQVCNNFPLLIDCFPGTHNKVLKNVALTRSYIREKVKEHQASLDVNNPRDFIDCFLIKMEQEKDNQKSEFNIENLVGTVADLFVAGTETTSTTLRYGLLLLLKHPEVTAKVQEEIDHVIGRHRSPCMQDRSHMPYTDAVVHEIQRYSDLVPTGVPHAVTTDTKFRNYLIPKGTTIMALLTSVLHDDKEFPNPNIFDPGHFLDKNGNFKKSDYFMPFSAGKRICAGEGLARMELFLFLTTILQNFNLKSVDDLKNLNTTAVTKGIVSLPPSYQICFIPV
Sequence of rabbit DHODH (G1SWF3 1-395): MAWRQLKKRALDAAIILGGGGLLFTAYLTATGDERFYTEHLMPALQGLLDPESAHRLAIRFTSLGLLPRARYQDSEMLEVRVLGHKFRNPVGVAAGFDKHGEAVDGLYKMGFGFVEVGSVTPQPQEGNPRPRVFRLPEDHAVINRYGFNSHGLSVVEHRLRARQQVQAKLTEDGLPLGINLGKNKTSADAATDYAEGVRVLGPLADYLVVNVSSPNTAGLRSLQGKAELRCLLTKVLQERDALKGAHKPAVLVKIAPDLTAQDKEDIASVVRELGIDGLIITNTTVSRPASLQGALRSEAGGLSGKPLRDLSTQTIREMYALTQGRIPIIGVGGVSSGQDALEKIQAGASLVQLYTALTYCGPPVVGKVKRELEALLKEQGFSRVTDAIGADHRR
Sequence of CYP2C19 (P33261 whole entry): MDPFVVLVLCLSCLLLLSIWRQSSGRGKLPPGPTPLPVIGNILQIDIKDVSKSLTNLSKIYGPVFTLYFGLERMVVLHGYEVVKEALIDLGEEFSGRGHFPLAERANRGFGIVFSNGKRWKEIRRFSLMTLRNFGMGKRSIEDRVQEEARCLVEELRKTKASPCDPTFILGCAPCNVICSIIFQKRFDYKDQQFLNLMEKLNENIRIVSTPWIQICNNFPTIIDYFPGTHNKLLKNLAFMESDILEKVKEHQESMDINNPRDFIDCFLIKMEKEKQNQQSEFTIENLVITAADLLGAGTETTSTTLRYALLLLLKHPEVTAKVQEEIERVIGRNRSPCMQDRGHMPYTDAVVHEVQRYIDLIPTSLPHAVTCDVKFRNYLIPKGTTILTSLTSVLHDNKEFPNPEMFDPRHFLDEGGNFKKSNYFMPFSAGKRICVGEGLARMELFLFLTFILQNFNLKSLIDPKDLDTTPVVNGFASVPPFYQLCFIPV

Structure (SMILES): Cc1cc(Nc2ccc(S(F)(F)(F)(F)F)cc2)n2nc(C(C)(F)F)nc2n1 [DSM265, 2-(1,1-difluoroethyl)-5-methyl-[N-[4-(pentafluorosulfanyl)phenyl]1,2,4]triazolo[1,5-a]pyrimidin-7-amine]
- IC50 (rabbit DHODH): > 98.7 µM
- activity against a panel of human kinases (panel of human kinases): minimal activity
- Fraction unbound in assay media [1]: 0.17 ^b
- EC50, gametocytes stages IV–V [2]: no activity
- EC50 ([2]; Plasmodium falciparum, read-out: EC50, gametocytes stages IV–V): > 16 µg/mL
- fraction unbound [3]: 0.006
- IC50 [4]: > 10 µg/mL
- plasma MPC used for the human dose prediction [5]: 1 to 2 µg/mL
- EC50, dual gamete formation assay (P. falciparum gametes): inactive
- IC50 values for the full panel [6]: > 4.2 µg/mL
- stability of solutions subjected to simulated sunlight [7]: degradation
- chemical stability in the solid state ([7]; 30°/65% relative humidity for up to 24 months): chemically stable
- mutagenic activity (Ames test) [8]: non-mutagenic
- extent of metabolism (CYP2C19): 0.039 μL/min/pmol CYP
- blood-stage phenotype after treatment (P. falciparum 3D7 [9]): arrested parasites in the young trophozoite-stage
- CYP induction (CYP enzymes): did not induce CYP enzymes
- inhibition at 1 µg/mL ([10]; Plasmodium falciparum, read-out: inhibition of oocyst formation): 38%
- inhibition of oocyst formation at unbound concentration ([10]; at 0.001 μg/mL unbound (human plasma fraction unbound)): 38% at 0.001
- IC50 (pig DHODH): > 98.7 µM
- EC50 (P. falciparum 3D7 [11]): 0.0018 µg/mL (≈ 0.00433 µM)
- degradation in hepatic microsomes and cryopreserved hepatocytes [12]: minimal degradation
- fraction unbound [13]: 0.023
- activity against small forms (non-dividing hypnozoite) [14]: poor activity
- EC50 ([14]; Plasmodium cynomolgi, read-out: EC50, liver-stage large form (multinucleated schizont)): 0.13 µg/mL (≈ 0.313 µM)
- QT and Tp-e interval ([15]; at 1 or 0.5 Hz): did not cause any significant prolongation
- Torsade de Pointes (TdP)-type arrhythmias ([15]; tested up to 5 μg/mL): no Torsade de Pointes (TdP)-type arrhythmias were observed
- half-life (Pharmacokinetics in mice): 2 to 4 h
- activity against P. berghei DHODH (P. berghei DHODH): poor activity
- EC50 ([16]; Plasmodium falciparum, NF54, read-out: EC50, early stage gametocytes stage III – IV): > 0.42 µg/mL
- EC50, early stage gametocytes stage III – IV ([16]; strain NF54): no activity
- average plasma concentration within a dosing interval (Cav) [17]: 16400 ng/mL
- IC50 (P. cynomolgi DHODH): 0.012 µM
- extent of metabolism (CYP2C8): 0.032 μL/min/pmol CYP
- MIR, range over two independent studies (P. falciparum Dd2): 2×10^5–2×10^7 parasites
- hemolytic toxicity [18]: not hemolytic
- micronucleated polychromatic erythrocytes [19]: no increase
- concentration at 24 h ([20]; dog, plasma, oral, 300 mg/kg): 1300 ng/mL
- ECGs ([20]; oral doses of 30 and 300 mg/kg): within normal limits
- blood concentration 23 h after the last dose, estimate of the MPC ([21]; 13 mg/kg/day (6.4 mg/kg b.i.d.), oral, 4 days): 0.53 µg/mL
- SCID mouse in vivo MPC (plasma) ([21]; blood converted to plasma with blood to plasma ratio 0.5): 1.1 ^c μg/mL
- Unbound SCID mouse in vivo MPC (plasma) ([21]; corrected with fraction unbound 0.001): 0.0011 µg/mL
- ED90 [21, 24]: 1.5 mg/kg/12 h
- dose at the MPC [21, 24]: 6.4 mg/kg/12 h
- EC50 [22]: 0.001 to 0.004 µg/mL (≈ 0.00241 to 0.00963 µM)
- average plasma concentration within a dosing interval (Cav) [23]: 11700 ng/mL
- activity against P. yoelii DHODH (P. yoelii DHODH): poor activity
